pIC50: −log10 of the molar value. The source made the active and inactive calls. The calls are words filed in the database; no cut-off is given here. Numbered stars: 1 amine (or outer) side, 2 acyl side, 3 side chain; on linkers, the order of the positions; unused ones are H or OH. Bridge positions count the residues as written; N and C are the ends. Square brackets hold non-standard residues; d marks the D form. Peptide text beside a SMILES is read from it. I, II: the chains in the order shown. Phe(4-guanidino) = N=C(N)Nc1ccc(C[C@H](N)C(=O)O)cc1; X1 = O=C(C(=O)[*:2])[C@H](Cc1ccc(O)cc1)N[*:1]; NHCH2CH2N(Me)CH2CO = CN(CCN[*:1])CC(=O)[*:2]; NMeL = CN[C@@H](CC(C)C)C(=O)O; Pen = CC(C)(S)[C@H](N)C(=O)O; Suc = O=C(CCC(=O)[*:2])[*:1]; Sar = CNCC(=O)O
How the values were obtained:
[1] = target: T1, IgG receptor FcRn large subunit p51 (Homo sapiens, UniProt P55899); experiment: Inhibition of IgG binding to soluble human FcRn after 2 hrs by competition ELISA
T1 sequence (P55899 whole entry): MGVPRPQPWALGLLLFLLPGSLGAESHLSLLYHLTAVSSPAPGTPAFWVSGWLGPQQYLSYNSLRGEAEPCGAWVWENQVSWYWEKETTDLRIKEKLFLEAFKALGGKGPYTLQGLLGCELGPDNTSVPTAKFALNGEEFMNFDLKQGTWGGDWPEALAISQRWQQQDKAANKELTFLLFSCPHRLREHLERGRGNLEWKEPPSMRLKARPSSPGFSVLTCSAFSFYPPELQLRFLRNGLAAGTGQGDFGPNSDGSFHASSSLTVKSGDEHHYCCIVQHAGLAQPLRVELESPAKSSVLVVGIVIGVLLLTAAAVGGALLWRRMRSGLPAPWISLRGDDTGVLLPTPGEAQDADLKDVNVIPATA

[2] = target: T1, IgG receptor FcRn large subunit p51; experiment: Ratio of RF-Pen-NMeAla-GHF-X-NMeLeu-YPC IC50 to compound IC50 for soluble human FcRn
Mus musculus [3] = experiment: Increase in human IgG catabolism in endogenous FcRn/beta2m gene knockout TG32B transgenic mouse harboring human FcRn at 1 mg/kg, iv QD for 4 consecutive days measured after 24 hrs by ELISA; format: functional, organism-based; parameters: dose 1 mg/kg
Summary of the method: (§1)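 TG32B mice (muFcRn−/−, muβ2m−/−, huFcRn+/+, huβ2m+/+), 4 per group, got 500 mg/kg hIgG (pooled subtypes) iv at 0 h. Peptide or vehicle (20 mM sodium acetate, pH 5) was given iv at 24, 48, 72 and 96 h. Blood was taken before each injection and at 30, 120 and 168 h. Serum hIgG was measured by ELISA: goat anti-hIgG(Fab) capture, goat anti-hIgG(Fc)-HRP detection.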

[4] = target: T1, IgG receptor FcRn large subunit p51; experiment: Ratio of RF-Pen-TG-4GuPhe-G-Sar-NMeLeu-YPC IC50 to compound IC50 for soluble human FcRn
Mus musculus [5] = experiment: Increase in human IgG catabolism in iv dosed endogenous FcRn/beta2m gene knockout TG32B transgenic mouse harboring human FcRn administered QD for 4 consecutive days measured after 24 hrs by ELISA; format: functional, organism-based
Summary of the method: as §1

[6] = target: T1, IgG receptor FcRn large subunit p51; experiment: Ratio of RF-Pen-TGHFG-Sar-NMeLeu-YPC IC50 to compound IC50 for soluble human FcRn
Mus musculus [7] = experiment: Increase in human IgG catabolism in endogenous FcRn/beta2m gene knockout TG32B transgenic mouse harboring human FcRn at 5 mg/kg, iv QD for 4 consecutive days measured after 24 hrs by ELISA; format: functional, organism-based; parameters: dose 5 mg/kg
Summary of the method: as §1

Mus musculus [8] = experiment: Increase in human IgG catabolism in endogenous FcRn/beta2m gene knockout TG32B transgenic mouse harboring human FcRn at 2.5 mg/kg, iv QD for 4 consecutive days measured after 24 hrs by ELISA; format: functional, organism-based; parameters: dose 2.5 mg/kg
Summary of the method: as §1

[9] = target: T1, IgG receptor FcRn large subunit p51; experiment: Ratio of RF-Pen-TGHF-valerolactam-NMeLeu-YPC IC50 to compound IC50 for soluble human FcRn
[10] = target: T1, IgG receptor FcRn large subunit p51; experiment: Ratio of RFCTGHFGGLYPC IC50 to compound IC50 for soluble human FcRn

| pIC50 [1] | SMILES | Activity (Mus musculus [3]) | Activity (Mus musculus [5]) | Activity (Mus musculus [7]) | also measured |
| --- | --- | --- | --- | --- | --- |
| 7.74 | CC(C)C[C@H]1C(=O)N[C@@H](Cc2ccc(O)cc2)C(=O)C(=O)N2CCC[C@H]2C(=O)N[C@H](C(N)=O)CSSC(C)(C)[C@H](NC(=O)[C@H](Cc2ccccc2)NC(=O)[C@H](CCCNC(=N)N)NC(=O)CCC(=O)NCCN(C)CC(=O)N[C@@H](CCCNC(=N)N)C(=O)N[C@@H](Cc2ccccc2)C(=O)N[C@@H]2C(=O)N(C)[C@@H](C)C(=O)NCC(=O)N[C@@H](Cc3c[nH]cn3)C(=O)N[C@@H](Cc3ccccc3)C(=O)N[C@H]3CCCN(CC(=O)N(C)[C@@H](CC(C)C)C(=O)N[C@@H](Cc4ccc(O)cc4)C(=O)C(=O)N4CCC[C@H]4C(=O)N[C@H](C(N)=O)CSSC2(C)C)C3=O)C(=O)N(C)[C@@H](C)C(=O)NCC(=O)N[C@@H](Cc2c[nH]cn2)C(=O)N[C@@H](Cc2ccccc2)C(=O)N[C@H]2CCCN(CC(=O)N1C)C2=O | Active | – | – | Ratio IC50 [2]: 61 |
| – | CC(C)C[C@H]1C(=O)N[C@@H](Cc2ccc(O)cc2)C(=O)C(=O)N2CCC[C@H]2C(=O)N[C@H](C(N)=O)CSSC(C)(C)[C@H](NC(=O)[C@H](Cc2ccccc2)NC(=O)[C@H](CCCNC(=N)N)NC(=O)CCC(=O)N[C@@H](CCCNC(=N)N)C(=O)N[C@@H](Cc2ccccc2)C(=O)N[C@@H]2C(=O)N[C@@H]([C@@H](C)O)C(=O)NCC(=O)N[C@@H](Cc3ccc(NC(=N)N)cc3)C(=O)NCC(=O)N(C)CC(=O)N(C)[C@@H](CC(C)C)C(=O)N[C@@H](Cc3ccc(O)cc3)C(=O)C(=O)N3CCC[C@H]3C(=O)N[C@H](C(N)=O)CSSC2(C)C)C(=O)N[C@@H]([C@@H](C)O)C(=O)NCC(=O)N[C@@H](Cc2ccc(NC(=N)N)cc2)C(=O)NCC(=O)N(C)CC(=O)N1C (I: RF[Pen]TG[Phe(4-guanidino)]G[Sar][NMeL][X1]PC-NH2 / II: RF[Pen]TG[Phe(4-guanidino)]G[Sar][NMeL][X1]PC-NH2; disulfide I:3-I:12, II:3-II:12; linker I:N-II:N via Suc) | Active | – | – | Ratio IC50 [4]: 50 |
| – | CC(C)C[C@H]1C(=O)N[C@@H](Cc2ccc(O)cc2)C(=O)C(=O)N2CCC[C@H]2C(=O)N[C@H](C(N)=O)CSSC(C)(C)[C@H](NC(=O)[C@H](Cc2ccccc2)NC(=O)[C@H](CCCNC(=N)N)NC(=O)CCC(=O)N[C@@H](CCCNC(=N)N)C(=O)N[C@@H](Cc2ccccc2)C(=O)N[C@@H]2C(=O)N[C@@H]([C@@H](C)O)C(=O)NCC(=O)N[C@@H](Cc3c[nH]cn3)C(=O)N[C@@H](Cc3ccccc3)C(=O)NCC(=O)N(C)CC(=O)N(C)[C@@H](CC(C)C)C(=O)N[C@@H](Cc3ccc(O)cc3)C(=O)C(=O)N3CCC[C@H]3C(=O)N[C@H](C(N)=O)CSSC2(C)C)C(=O)N[C@@H]([C@@H](C)O)C(=O)NCC(=O)N[C@@H](Cc2c[nH]cn2)C(=O)N[C@@H](Cc2ccccc2)C(=O)NCC(=O)N(C)CC(=O)N1C | Active | Active | Active | Ratio IC50 [6]: 220; Activity (Mus musculus [8]): Active |
| – | CC(C)C[C@H]1C(=O)N[C@@H](Cc2ccc(O)cc2)C(=O)C(=O)N2CCC[C@H]2C(=O)N[C@H](C(N)=O)CSSC(C)(C)[C@H](NC(=O)[C@H](Cc2ccccc2)NC(=O)[C@H](CCCNC(=N)N)NC(=O)CCC(=O)NCCN(C)CC(=O)N[C@@H](CCCNC(=N)N)C(=O)N[C@@H](Cc2ccccc2)C(=O)N[C@@H]2C(=O)N[C@@H]([C@@H](C)O)C(=O)NCC(=O)N[C@@H](Cc3c[nH]cn3)C(=O)N[C@@H](Cc3ccccc3)C(=O)N[C@H]3CCCN(CC(=O)N(C)[C@@H](CC(C)C)C(=O)N[C@@H](Cc4ccc(O)cc4)C(=O)C(=O)N4CCC[C@H]4C(=O)N[C@H](C(N)=O)CSSC2(C)C)C3=O)C(=O)N[C@@H]([C@@H](C)O)C(=O)NCC(=O)N[C@@H](Cc2c[nH]cn2)C(=O)N[C@@H](Cc2ccccc2)C(=O)N[C@H]2CCCN(CC(=O)N1C)C2=O | – | Active | – | Ratio IC50 [9]: 110 |
| 7.30 | CC(C)C[C@H]1C(=O)N[C@@H](Cc2ccc(O)cc2)C(=O)C(=O)N2CCC[C@H]2C(=O)N[C@H](C(N)=O)CCCCNC(=O)C[C@H](NC(=O)[C@H](Cc2ccccc2)NC(=O)[C@H](CCCNC(=N)N)NC(=O)CCC(=O)NCCN(C)CC(=O)N[C@@H](CCCNC(=N)N)C(=O)N[C@@H](Cc2ccccc2)C(=O)N[C@H]2CC(=O)NCCCC[C@@H](C(N)=O)NC(=O)[C@@H]3CCCN3C(=O)C(=O)[C@H](Cc3ccc(O)cc3)NC(=O)[C@H](CC(C)C)N(C)C(=O)CN(C)C(=O)CNC(=O)[C@H](Cc3ccccc3)NC(=O)[C@H](Cc3c[nH]cn3)NC(=O)CNC(=O)[C@H]([C@@H](C)O)NC2=O)C(=O)N[C@@H]([C@@H](C)O)C(=O)NCC(=O)N[C@@H](Cc2c[nH]cn2)C(=O)N[C@@H](Cc2ccccc2)C(=O)NCC(=O)N(C)CC(=O)N1C (I: [NHCH2CH2N(Me)CH2CO]RFDTGHFG[Sar][NMeL][X1]PK-NH2 / II: RFDTGHFG[Sar][NMeL][X1]PK-NH2; lactam I:4-I:14, II:3-II:13; linker I:N-II:N via Suc) | – | – | Active | – |
| – | CC(C)C[C@@H]1NC(=O)CNC(=O)CNC(=O)[C@H](Cc2ccccc2)NC(=O)[C@H](Cc2c[nH]cn2)NC(=O)CNC(=O)[C@H]([C@@H](C)O)NC(=O)[C@@H](NC(=O)[C@H](Cc2ccccc2)NC(=O)[C@H](CCCNC(=N)N)NC(=O)CCC(=O)NCCN(C)CC(=O)N[C@@H](CCCNC(=N)N)C(=O)N[C@@H](Cc2ccccc2)C(=O)N[C@H]2CSSC[C@@H](C(N)=O)NC(=O)[C@@H]3CCCN3C(=O)C(=O)[C@H](Cc3ccc(O)cc3)NC(=O)[C@H](CC(C)C)NC(=O)CNC(=O)CNC(=O)[C@H](Cc3ccccc3)NC(=O)[C@H](Cc3c[nH]cn3)NC(=O)CNC(=O)[C@H]([C@@H](C)O)NC2=O)CSSC[C@@H](C(N)=O)NC(=O)[C@@H]2CCCN2C(=O)C(=O)[C@H](Cc2ccc(O)cc2)NC1=O | – | – | – | Ratio IC50 [10]: 12 |

Source: ChEMBL document CHEMBL1156264, “Synthesis and structure-activity relationships of dimeric peptide antagonists of the human immunoglobulin G-human neonatal Fc receptor (IgG-FcRn) interaction” (J Med Chem, 2010)
